Values belong to the compound of their own block, whether it stands above or below them. Active and inactive are the calls of the source. The rule behind the calls is not given here.
How the values were obtained:
[1] = target: T1, Amyloid-beta precursor protein (Homo sapiens, UniProt P05067); test: Inhibition of amyloid beta42 aggregation assessed as reduction in fluorescence after 4 days by thioflavin T-based fluorometry
How it was run: (§1)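 Aβ42 at 25 μM was incubated with a range of compound concentrations in triplicate at 37°C with shaking for four days, read at t=0 and t=4 d. Compound was taken from a 10 mM DMSO stock diluted in PBS. Aliquots were added to 25 μM ThT in 50 mM glycine, pH 8, for 5 min, then read at ex 446/em 490 nm. IC50 was taken from % fluorescence of untreated control.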

[2] = Drug degradation in aqueous buffer assessed as 3,5-dichloro-2-hydroxybenzaldehyde formation up to 24 hrs by LC-MS analysis at pH 7.4; type: physicochemical; conditions: pH 7.4, 24 h
[3] = target: T1, Amyloid-beta precursor protein; test: Inhibition of amyloid beta42 aggregation assessed as inhibition of fibril formation at 25 uM after 5 days by circular dichroism
How it was run: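 Circular dichroism: 25 μM Aβ42 alone or mixed 1:1 with 25 μM compound, incubated at 37°C with orbital shaking at 200 rpm. Spectra taken every 24 h for 5 days at 37°C in a 1-mm cell, 190–260 nm, 0.2-nm resolution, 1-nm bandwidth, background-subtracted and averaged. Compound dissolved to 10 mM in NaOH, then diluted in PBS.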

PC-12 = test: Cytotoxicity against rat PC12 cells assessed as reduction in cell viability at 50 uM after 48 hrs by MTT assay; type: cell-based; conditions: pc-12, 48 h
[4] = Inhibition of amyloid beta42 assessed as increase in amorphous aggregates at 25 uM after 4 days by […] electron microscopy
How it was run: (§2)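 Negative-stain TEM: 25 μM Aβ42 alone or with 25 μM compound (1:1), incubated four days at 37°C. Aliquots spotted 2 min on glow-discharged carbon-coated Formvar grids and stained with 1% uranyl acetate.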

[5] = Inhibition of amyloid beta42 assessed as decrease in mature fibril formation at 25 uM after 4 days by […] electron microscopy; how it was run: as §2
[6] = target: T1, Amyloid-beta precursor protein; test: Inhibition of amyloid beta42 aggregation assessed as reduction in fluorescence measured immediately post-compound addition by thioflavin T-based fluorometry; how it was run: as §1
[7] = Drug degradation in aqueous buffer assessed as (E)-N-(2-(3,5-dichloro-2-hydroxybenzylideneamino)-4-methylphenyl)benzo[b]oxirene-3-sulfonamide formation up to 24 hrs by LC-MS analysis at pH 7.4; type: physicochemical; conditions: pH 7.4, 24 h
[8] = Drug degradation in aqueous buffer assessed as N-(2-amino-4-methylphenyl)-4-chlorobenzenesulfonamide formation up to 24 hrs by LC-MS analysis at pH 7.4; type: physicochemical; conditions: pH 7.4, 24 h
[9] = Drug degradation in aqueous buffer assessed as N-(2-amino-4-methylphenyl)benzo[b]oxirene-3-sulfonamide formation up to 24 hrs by LC-MS analysis at pH 7.4; type: physicochemical; conditions: pH 7.4, 24 h

T1 sequence (P05067 whole entry): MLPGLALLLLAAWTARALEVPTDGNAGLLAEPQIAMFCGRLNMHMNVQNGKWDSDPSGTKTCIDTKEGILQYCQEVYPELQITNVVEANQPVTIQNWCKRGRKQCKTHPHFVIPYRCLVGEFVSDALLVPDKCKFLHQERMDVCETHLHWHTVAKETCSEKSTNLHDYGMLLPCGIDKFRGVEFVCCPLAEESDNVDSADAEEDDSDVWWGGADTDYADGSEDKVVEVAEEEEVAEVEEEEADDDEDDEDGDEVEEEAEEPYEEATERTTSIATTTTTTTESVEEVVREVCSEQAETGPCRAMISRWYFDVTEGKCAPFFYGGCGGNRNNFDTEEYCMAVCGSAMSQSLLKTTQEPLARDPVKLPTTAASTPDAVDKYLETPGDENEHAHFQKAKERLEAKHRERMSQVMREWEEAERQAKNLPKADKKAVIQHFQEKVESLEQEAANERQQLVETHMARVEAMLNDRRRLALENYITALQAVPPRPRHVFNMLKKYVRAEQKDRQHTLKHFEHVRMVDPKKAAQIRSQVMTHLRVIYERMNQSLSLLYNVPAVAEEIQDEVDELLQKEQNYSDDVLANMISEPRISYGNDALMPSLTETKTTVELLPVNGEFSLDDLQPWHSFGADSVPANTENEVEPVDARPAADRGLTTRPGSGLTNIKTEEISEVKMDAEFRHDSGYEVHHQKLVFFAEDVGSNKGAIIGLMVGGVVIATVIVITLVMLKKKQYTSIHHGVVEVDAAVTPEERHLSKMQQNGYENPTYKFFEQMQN

SMILES: O=Cc1cc(Cl)cc(Cl)c1O
inhibition [1]: inactive
Drug degradation [2]: Active

SMILES: Cc1ccc(NS(=O)(=O)c2ccc3c(c2)O3)c(N)c1
Drug degradation [9]: Active

Second part, led by results:

inhibition [3]: Active
inhibition [4]: Active
IC50 [1]: 13 µM
inhibition [1]: Dose-dependent effect
inhibition [5]: Active
IC50 [6]: 62 µM
SMILES: Cc1ccc(NS(=O)(=O)c2ccc(Cl)cc2)c(/N=C/c2cc(Cl)cc(Cl)c2O)c1
Activity (PC-12): 40%

Drug degradation [7]: Active
SMILES: Cc1ccc(NS(=O)(=O)c2ccc3c(c2)O3)c(/N=C/c2cc(Cl)cc(Cl)c2O)c1

Drug degradation [8]: Active
IC50 [1]: 23 µM
inhibition [1]: Dose-dependent effect
IC50 [6]: 30 µM
SMILES: Cc1ccc(NS(=O)(=O)c2ccc(Cl)cc2)c(N)c1

Reference: ChEMBL document CHEMBL2062413, “Design of β-amyloid aggregation inhibitors from a predicted structural motif” (J Med Chem, 2012)
